From article PMC6500982 (Cancer Science, 2019)

Experiment: Safety and tolerability
Format: in vivo, human
How it was run: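 Patients (enrolled January 2015–February 2016) received oral test compound in four cohorts: 160, 320 or 480 mg QD, or 300 mg BID. Dosing continued until progression, unacceptable AEs or consent withdrawal. AEs were graded by CTCAE v4.0, alongside laboratory tests, vital signs and ECGs. The safety population was all patients receiving ≥1 dose.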

CC#CC(=O)N1CC[C@@H](n2c(=O)n(-c3ccc(Oc4ccccc4)cc3)c3c(N)ncnc32)C1 [tirabrutinib]
Myalgia, Any grade (320 mg QD N = 3): 0 n (%)
Myalgia, Grade ≥3 (320 mg QD N = 3): 0 n (%)
Nasopharyngitis, Any grade (320 mg QD N = 3): 0 n (%)
Nasopharyngitis, Grade ≥3 (320 mg QD N = 3): 0 n (%)
Nausea, Any grade (320 mg QD N = 3): 0 n (%)
Nausea, Grade ≥3 (320 mg QD N = 3): 0 n (%)
Neutropenia, Any grade (320 mg QD N = 3): 2 (66.7) n (%)
Neutropenia, Grade ≥3 (320 mg QD N = 3): 2 (66.7) n (%)
Pharyngitis, Any grade (320 mg QD N = 3): 0 n (%)
Pharyngitis, Grade ≥3 (320 mg QD N = 3): 0 n (%)
Pyrexia, Any grade (320 mg QD N = 3): 0 n (%)
Pyrexia, Grade ≥3 (320 mg QD N = 3): 0 n (%)
Rash, Any grade (320 mg QD N = 3): 2 (66.7) n (%)
Rash, Grade ≥3 (320 mg QD N = 3): 0 n (%)
Thrombocytopenia, Any grade (320 mg QD N = 3): 1 (33.3) n (%)
Thrombocytopenia, Grade ≥3 (320 mg QD N = 3): 0 n (%)
Upper respiratory tract inflammation, Any grade (320 mg QD N = 3): 1 (33.3) n (%)
Upper respiratory tract inflammation, Grade ≥3 (320 mg QD N = 3): 0 n (%)
Vomiting, Any grade (320 mg QD N = 3): 1 (33.3) n (%)
Vomiting, Grade ≥3 (320 mg QD N = 3): 0 n (%)
All AEs, Any grade (480 mg QD N = 4): 4 (100.0) n (%)
All AEs, Grade ≥3 (480 mg QD N = 4): 2 (50.0) n (%)
Anemia, Any grade (480 mg QD N = 4): 2 (50.0) n (%)
Anemia, Grade ≥3 (480 mg QD N = 4): 1 (25.0) n (%)
Arthralgia, Any grade (480 mg QD N = 4): 0 n (%)
Arthralgia, Grade ≥3 (480 mg QD N = 4): 0 n (%)
Aspartate aminotransferase increased, Any grade (480 mg QD N = 4): 1 (25.0) n (%)
Aspartate aminotransferase increased, Grade ≥3 (480 mg QD N = 4): 0 n (%)
Constipation, Any grade (480 mg QD N = 4): 1 (25.0) n (%)
Constipation, Grade ≥3 (480 mg QD N = 4): 0 n (%)
Cystitis, Any grade (480 mg QD N = 4): 0 n (%)
Cystitis, Grade ≥3 (480 mg QD N = 4): 0 n (%)
Diarrhea, Any grade (480 mg QD N = 4): 0 n (%)
Diarrhea, Grade ≥3 (480 mg QD N = 4): 0 n (%)
Dysgeusia, Any grade (480 mg QD N = 4): 1 (25.0) n (%)
Dysgeusia, Grade ≥3 (480 mg QD N = 4): 0 n (%)
Gamma‐glutamyltransferase increased, Any grade (480 mg QD N = 4): 0 n (%)
Gamma‐glutamyltransferase increased, Grade ≥3 (480 mg QD N = 4): 0 n (%)
Headache, Any grade (480 mg QD N = 4): 0 n (%)
Headache, Grade ≥3 (480 mg QD N = 4): 0 n (%)
Hypokalemia, Any grade (480 mg QD N = 4): 2 (50.0) n (%)
Hypokalemia, Grade ≥3 (480 mg QD N = 4): 0 n (%)
Hypophosphatemia, Any grade (480 mg QD N = 4): 2 (50.0) n (%)
Hypophosphatemia, Grade ≥3 (480 mg QD N = 4): 1 (25.0) n (%)
Insomnia, Any grade (480 mg QD N = 4): 0 n (%)
Insomnia, Grade ≥3 (480 mg QD N = 4): 0 n (%)
Leukopenia, Any grade (480 mg QD N = 4): 0 n (%)
Leukopenia, Grade ≥3 (480 mg QD N = 4): 0 n (%)
Lymphopenia, Any grade (480 mg QD N = 4): 1 (25.0) n (%)
Lymphopenia, Grade ≥3 (480 mg QD N = 4): 0 n (%)
Malaise, Any grade (480 mg QD N = 4): 1 (25.0) n (%)
Malaise, Grade ≥3 (480 mg QD N = 4): 0 n (%)
Myalgia, Any grade (480 mg QD N = 4): 0 n (%)
Myalgia, Grade ≥3 (480 mg QD N = 4): 0 n (%)
Nasopharyngitis, Any grade (480 mg QD N = 4): 0 n (%)
Nasopharyngitis, Grade ≥3 (480 mg QD N = 4): 0 n (%)
Nausea, Any grade (480 mg QD N = 4): 1 (25.0) n (%)
Nausea, Grade ≥3 (480 mg QD N = 4): 0 n (%)
Neutropenia, Any grade (480 mg QD N = 4): 1 (25.0) n (%)
Neutropenia, Grade ≥3 (480 mg QD N = 4): 1 (25.0) n (%)
Pharyngitis, Any grade (480 mg QD N = 4): 0 n (%)
Pharyngitis, Grade ≥3 (480 mg QD N = 4): 0 n (%)
Pyrexia, Any grade (480 mg QD N = 4): 0 n (%)
Pyrexia, Grade ≥3 (480 mg QD N = 4): 0 n (%)
Rash, Any grade (480 mg QD N = 4): 2 (50.0) n (%)
Rash, Grade ≥3 (480 mg QD N = 4): 0 n (%)
Thrombocytopenia, Any grade (480 mg QD N = 4): 1 (25.0) n (%)
Thrombocytopenia, Grade ≥3 (480 mg QD N = 4): 0 n (%)
